Experiments:
Assay type in all cases: functional, Mus musculus
[1] = test system: P388; experiment: Compound was tested against P388 Lymphocytic Leukemia for %survival of mice measured as treated versus control at dose of 100 mg/kg
Outline: (§1)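 Male CD1F1 mice inoculated ip with ascitic fluid holding ca. 6 × 10^6 P388 cells. Drug given ip as a distilled water-Tween 80 suspension, nine daily doses starting 24 h after tumor inoculation. Median survival time of treated mice compared with untreated controls and expressed as % T/C; % T/C ≥ 120 counted as significant.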

[2] = test system: P388; experiment: Compound was tested against P388 Lymphocytic Leukemia for %survival of mice measured as treated versus control at dose of 12.5 mg/kg; outline: as §1
[3] = test system: P388; experiment: Compound was tested against P388 Lymphocytic Leukemia for %survival of mice measured as treated versus control at dose of 200 mg/kg; outline: as §1
[4] = test system: P388; experiment: Compound was tested against P388 Lymphocytic Leukemia for %survival of mice measured as treated versus control at dose of 25 mg/kg; outline: as §1
[5] = test system: P388; experiment: Compound was tested against P388 Lymphocytic Leukemia for %survival of mice measured as treated versus control at dose of 50 mg/kg; outline: as §1
[6] = test system: P388; experiment: Animal weight loss was tested for P388 Lymphocytic Leukemia and measured for change in weight, in treated and control mice at dose of 100 mg/kg; design: unit not given here
Outline: (§2)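 P388 leukemia was induced by ip inoculation of ascitic fluid containing ca. 6 × 10^6 cells into male CD1F1 mice. Drug was given ip as a distilled water–Tween 80 suspension, nine daily doses starting 24 h after tumor inoculation. Body weight change was recorded on day 5, i.e. 4 days after the first injection, in treated and untreated control groups.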

[7] = test system: P388; experiment: Animal weight loss was tested for P388 Lymphocytic Leukemia and measured for change in weight, in treated and control mice at dose of 12.5 mg/kg; design: unit not given here; outline: as §2
[8] = test system: P388; experiment: Animal weight loss was tested for P388 Lymphocytic Leukemia and measured for change in weight, in treated and control mice at dose of 200 mg/kg; outline: as §2
[9] = test system: P388; experiment: Animal weight loss was tested for P388 Lymphocytic Leukemia and measured for change in weight, in treated and control mice at dose of 25 mg/kg; design: unit not given here; outline: as §2
[10] = test system: P388; experiment: Animal weight loss was tested for P388 Lymphocytic Leukemia and measured for change in weight, in treated and control mice at dose of 50 mg/kg; design: unit not given here; outline: as §2
[11] = test system: P388; experiment: Toxicity against P388 Lymphocytic Leukemia and measured for number of mice survived after five days of 100 mg/kg drug administration out of 6 mice tested
Outline: (§3)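 Male CD1F1 mice given ip ascitic fluid with ca. 6 × 10^6 P388 cells, then ip dosing in a distilled water-Tween 80 suspension, nine daily doses beginning 24 h post-inoculation. Surviving mice counted on day 5, i.e., 4 days after the first compound injection.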

[12] = test system: P388; experiment: Toxicity against P388 Lymphocytic Leukemia and measured for number of mice survived after five days of 200 mg/kg drug administration out of 6 mice tested; outline: as §3
[13] = test system: P388; experiment: Toxicity against P388 Lymphocytic Leukemia and measured for number of mice survived after five days of 50 mg/kg drug administration out of 6 mice tested; outline: as §3
[14] = test system: P388; experiment: Toxicity was tested for P388 Lymphocytic Leukemia and measured for number of mice survived after five days of 25 mg/kg drug administration out of 6 mice tested; outline: as §3
[15] = test system: P388; experiment: tested for toxity against P388 Lymphocytic Leukemia and measured for number of mice survived after five days of 12.5 mg/kg drug administration out of 6 mice tested; outline: as §3
[16] = test system: P388; experiment: Toxicity against P388 Lymphocytic Leukemia and measured for number of mice survived after five days of 12.5 mg/kg drug administration out of 6 mice tested; outline: as §3
[17] = test system: P388; experiment: Toxicity against P388 Lymphocytic Leukemia and measured for number of mice survived after five days of 25 mg/kg drug administration out of 6 mice tested; outline: as §3
[18] = test system: P388; experiment: Compound was tested against P388 Lymphocytic Leukemia for %survival of mice measured as treated versus control at dose of 2.5 mg/kg
[19] = test system: P388; experiment: Compound was tested against P388 Lymphocytic Leukemia for %survival of mice measured as treated versus control at dose of 20 mg/kg
[20] = test system: P388; experiment: Compound was tested against P388 Lymphocytic Leukemia for %survival of mice measured as treated versus control at dose of 40 mg/kg
[21] = test system: P388; experiment: Compound was tested against P388 Lymphocytic Leukemia for %survival of mice measured as treated versus control at dose of 5 mg/kg
[22] = test system: P388; experiment: Compound was tested against P388 Lymphocytic Leukemia for %survival of mice measured as treated versus control at dose of 10 mg/kg
[23] = test system: P388; experiment: Animal weight loss was tested for P388 Lymphocytic Leukemia and measured for change in weight, in treated and control mice at dose of 10 mg/kg
[24] = test system: P388; experiment: Animal weight loss was tested for P388 Lymphocytic Leukemia and measured for change in weight, in treated and control mice at dose of 2.5 mg/kg
[25] = test system: P388; experiment: Animal weight loss was tested for P388 Lymphocytic Leukemia and measured for change in weight, in treated and control mice at dose of 5 mg/kg
[26] = test system: P388; experiment: Animal weight loss was tested for P388 Lymphocytic Leukemia and measured for change in weight, in treated and controlled mice at dose of 20 mg/kg
[27] = test system: P388; experiment: Toxicity against P388 Lymphocytic Leukemia and measured for change in weight, in treated and controlled mice at dose of 40 mg/kg
[28] = test system: P388; experiment: Toxicity against P388 Lymphocytic Leukemia and measured for number of mice survived after five days of 2.5 mg/kg drug administration out of 6 mice tested
[29] = test system: P388; experiment: Toxicity against P388 Lymphocytic Leukemia and measured for number of mice survived after five days of 5 mg/kg drug administration out of 6 mice tested
[30] = test system: P388; experiment: Toxicity was tested for P388 Lymphocytic Leukemia and measured for number of mice survived after five days of 10 mg/kg drug administration out of 6 mice tested
[31] = test system: P388; experiment: Toxicity was tested for P388 Lymphocytic Leukemia and measured for number of mice survived after five days of 20 mg/kg drug administration out of 6 mice tested
[32] = test system: P388; experiment: Toxicity was tested for P388 Lymphocytic Leukemia and measured for number of mice survived after five days of 40 mg/kg drug administration out of 6 mice tested
[33] = test system: P388; experiment: Compound was tested against P388 Lymphocytic Leukemia for %survival of mice measured as treated versus control at dose of 6.25 mg/kg; outline: as §1
[34] = test system: P388; experiment: Animal weight loss was tested for P388 Lymphocytic Leukemia and measured for change in weight, in treated and control mice at dose of 6.25 mg/kg; outline: as §2
[35] = test system: P388; experiment: Toxicity against P388 Lymphocytic Leukemia and measured for number of mice survived after five days of 6.25 mg/kg drug administration out of 6 mice tested; outline: as §3
[36] = test system: P388; experiment: Compound was tested against P388 Lymphocytic Leukemia for %survival of mice measured as treated versus control at dose of 1.56 mg/kg; outline: as §1
[37] = test system: P388; experiment: Compound was tested against P388 Lymphocytic Leukemia for %survival of mice measured as treated versus control at dose of 3.13 mg/kg; outline: as §1
[38] = test system: P388; experiment: Animal weight loss was tested for P388 Lymphocytic Leukemia and measured for change in weight, in treated and control mice at dose of 1.56 mg/kg; outline: as §2
[39] = test system: P388; experiment: Animal weight loss was tested for P388 Lymphocytic Leukemia and measured for change in weight, in treated and control mice at dose of 3.13 mg/kg; outline: as §2
[40] = test system: P388; experiment: Toxicity against P388 Lymphocytic Leukemia and measured for number of mice survived after five days of 1.56 mg/kg drug administration out of 6 mice tested; outline: as §3
[41] = test system: P388; experiment: Toxicity against P388 Lymphocytic Leukemia and measured for number of mice survived after five days of 3.13 mg/kg drug administration out of 6 mice tested; outline: as §3
[42] = test system: P388; experiment: Toxicity against P388 Lymphocytic Leukemia and measured for number of female mice survived after five days of 12.5 mg/kg drug administration out of 6 mice tested
[43] = test system: P388; experiment: Toxicity against P388 Lymphocytic Leukemia and measured for number of female mice survived after five days of 25 mg/kg drug administration out of 6 mice tested
[44] = test system: P388; experiment: Toxicity against P388 Lymphocytic Leukemia and measured for number of female mice survived after five days of 6.25 mg/kg drug administration out of 6 mice tested

Row | Structure (SMILES) | T/C [1] | T/C [2] | T/C [3] | T/C [4] | T/C [5] | Weight loss [6] | Weight loss [7] | Weight loss [8] | Weight loss [9] | Weight loss [10] | No. of mice survived [11] | No. of mice survived [12] | No. of mice survived [13] | No. of mice survived [16] | No. of mice survived [17] | T/C [33] | Weight loss [34] | No. of mice survived [35] | further results
1 | CNC(=O)OCc1c(-c2ccccc2)c(-c2ccccc2)n(-c2ccc(OC)cc2)c1COC(=O)NC | 124% | 106% | 135% | 119% | 119% | -1 | 0.3 | -1.3 | 0.5 | -0.8 | 6 | 6 | 6 |  |  |  |  |  | No. of mice survived [14]: 6; No. of mice survived [15]: 6
2 | CNC(=O)OCc1c(-c2ccccc2)c(-c2ccccc2)n(-c2ccccc2)c1COC(=O)NC | 144% | 110% | 171% | 117% | 126% | -0.6 | -0.2 | -2.4 | 0.1 | -1.1 | 6 | 6 | 6 | 6 | 6 |  |  |  | 
3 | CNC(=O)OCc1c(COC(=O)NC)c(-c2ccccc2)n(C)c1-c1ccccc1 |  |  |  |  |  |  |  |  |  |  |  |  |  |  |  |  |  |  | T/C [18]: 135%; T/C [19]: 205%; T/C [20]: 124%; T/C [21]: 135%; T/C [22]: 164%; Weight loss [23]: -2.1; Weight loss [24]: -1.1; Weight loss [25]: -1; Weight loss [26]: -2.8; Weight loss [27]: -4.4; No. of mice survived [28]: 6; No. of mice survived [29]: 6; No. of mice survived [30]: 6; No. of mice survived [31]: 6; No. of mice survived [32]: 6
4 | CNC(=O)OCc1c(COC(=O)NC)c(-c2ccccc2)n(C)c1C | <70% | 130% |  | 145% | 90% | -6 | -3.3 |  | -3.9 | -4.6 | 5 |  | 6 | 6 | 6 | 135% | -2.5 | 6 | 
5 | CNC(=O)OCc1c(-c2ccccc2)c(-c2ccccc2)n(C)c1COC(=O)NC |  | 164% |  | 160% | 160% | -6.1 | -1.4 |  | -3.2 | -2.5 | 5 |  | 6 | 6 | 6 | 138% | -1.1 | 6 | T/C [36]: 102%; T/C [37]: 128%; Weight loss [38]: -2.3; Weight loss [39]: -0.8; No. of mice survived [40]: 6; No. of mice survived [41]: 6
6 | CNC(=O)OCc1c(COC(=O)NC)c(C)n(-c2ccccc2)c1C |  | 145% |  | 148% |  |  |  |  |  |  |  |  |  |  |  | 134% |  |  | No. of mice survived [42]: 5; No. of mice survived [43]: 6; No. of mice survived [44]: 5

Reference: ChEMBL document CHEMBL1121611, “Synthesis and antileukemic activity of 1-methyl-2,5-diphenyl-3,4-bis(hydroxymethyl)-, 1,2,3-triphenyl-4,5-bis(hydroxymethyl)-, and 1-methyl-2,3-diphenyl-4,5-bis(hydroxymethyl)pyrrole bis(N-methylcarbamate)” (1980)
